Bioassay records: PubChem BioAssay, several laboratories
UCH37 inh: inhibitors of human deubiquitinating enzyme UCH37; Q9Y5K5; purified proteasome/UCH37, Ub-AMC cleavage fluorescence; inhibition, % (test concentration not listed); 330,000 compounds, 0.33% hits; AID 588478;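 active means mean inhibition over replicate wells above about 20%, limit read from the data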
Target sequence (Q9Y5K5 whole entry, looked up): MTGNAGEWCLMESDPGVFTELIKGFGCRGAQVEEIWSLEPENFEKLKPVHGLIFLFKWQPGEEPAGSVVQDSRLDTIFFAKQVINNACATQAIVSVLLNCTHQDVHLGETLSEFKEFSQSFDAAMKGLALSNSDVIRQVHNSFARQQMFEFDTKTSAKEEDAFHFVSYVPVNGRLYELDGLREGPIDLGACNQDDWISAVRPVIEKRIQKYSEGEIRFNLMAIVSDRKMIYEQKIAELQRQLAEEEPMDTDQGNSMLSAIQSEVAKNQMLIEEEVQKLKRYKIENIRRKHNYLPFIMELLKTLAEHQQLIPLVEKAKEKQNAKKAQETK
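Material: Human UCH37 enzyme supplied as purified proteasome complex | Schedule: 30 min preincubation with enzyme, 25 min cleavage at room temperature | Detection: AMC fluorescence 355/460 nm | Measure: % inhibition of Ub-AMC cleavage fluorescence | Controls: Wells without proteasome as full block, compound-free enzyme plus substrate as uninhibited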
NSD2 inh: NSD2 (human) methyltransferase inhibition. 310,000 compounds, 0.54% hits. inhibition, % at 12.5 µM. O96028. NSD2 peptide methylation, AlphaScreen, 120 min; in the data active means inhibition above about 50%
CASP6 VEID inh: caspase-6 (human) enzyme inhibition. inhibition, % at 12.5 µM. 350,000 compounds, 0.53% hits. purified caspase-6, Z-VEID-R110 cleavage fluorescence;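 active means mean inhibition across replicates at least about 35%, with every replicate also reaching that limit, limit read from the data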
Target sequence (P55212 24-179 limits assumed): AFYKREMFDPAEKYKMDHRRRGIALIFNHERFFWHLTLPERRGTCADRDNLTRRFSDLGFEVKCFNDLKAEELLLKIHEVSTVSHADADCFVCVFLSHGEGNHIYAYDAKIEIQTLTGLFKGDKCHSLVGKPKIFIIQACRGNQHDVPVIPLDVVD
Target sequence (P55212 194-293 limits assumed): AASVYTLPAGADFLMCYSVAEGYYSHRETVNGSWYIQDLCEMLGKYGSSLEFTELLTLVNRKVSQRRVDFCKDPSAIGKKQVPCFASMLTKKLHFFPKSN
TDP2 inh: TDP2 (human) inhibition, absorbance primary screen | recombinant TDP2, T5PNP hydrolysis, p-nitrophenol absorbance 415 nm | inhibition, % at 12.8 µM | 370,000 compounds, 0.34% hits;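 active means inhibition above the mean of all tested compounds plus 3 SD, set per campaign, cut at about 25% in these data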
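System – recombinant human TDP2 · Quantity – TDP2 enzyme at 120 nM final · Doses – single concentration, 12.8 µM nominal, with 1% DMSO · Incubation – 2 h at 37 °C · Measured by – epi absorbance of p-nitrophenol freed from T5PNP by hydrolysis · Read-out – % inhibition relative to enzyme-containing and enzyme-free wells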
LEDGF integ inh: blocks HIV-1 LEDGF/p75-dependent DNA integration; TR-FRET IN-LEDGF/p75 DNA integration, Eu/Cy5; inhibition, % at 3.7 µM; 370,000 compounds, 0.64% hits; AID 743269;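 active means inhibition above the screen-wide mean plus 3 SD, cut at about 13% in these data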;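 further: signal is the Cy5 over europium emission ratio at 671 and 618 nm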
A number is an active result. In the library only some 1.3% were active in any assay of this set; here they are far more common.

`CN(C)C=Nc1cc(=O)[nH]c(=O)n1CC1CC1` gave UCH37 inh inactive.
Screening O=C(O)c1ccccc1Nc1ccccc1C(=O)O returned UCH37 inh inactive, NSD2 inh inactive, CASP6 VEID inh inactive, TDP2 inh inactive and LEDGF integ inh inactive.
`N#CC(=NNc1ccc(S(=O)(=O)N2CCOCC2)cc1)C(N)=S` gave UCH37 inh 22.
O=C(O)c1cc(O)c2c(c1)[C@@H]([C@H]1c3cc(C(=O)O)cc(O)c3C(=O)c3c(O[C@@H]4O[C@H](CO)[C@@H](O)[C@H](O)[C@H]4O)cccc31)c1cccc(OC3O[C@H](CO)[C@@H](O)[C@H](O)[C@H]3O)c1C2=O (some centres not stated) was read as UCH37 inh 31.0, CASP6 VEID inh 90.8, TDP2 inh inactive and LEDGF integ inh 74.0.
Cc1cc(/C=C(/C#N)c2nc3ccccc3[nH]2)c(C)n1-c1ccccc1C(=O)O was read as UCH37 inh inactive, NSD2 inh inactive, CASP6 VEID inh inactive, TDP2 inh inactive and LEDGF integ inh inactive.
`Cc1ccc(SCC(=O)N2CCN(c3ccccn3)CC2)cc1` gave UCH37 inh inactive, NSD2 inh inactive, CASP6 VEID inh inactive, TDP2 inh inactive and LEDGF integ inh inactive.
`O=C(O)c1ccc(NS(=O)(=O)/C=C/c2ccccc2)cc1O` gave UCH37 inh inactive, NSD2 inh inactive, CASP6 VEID inh 44, TDP2 inh inactive and LEDGF integ inh inactive.
For O=C(CCc1ccccc1)N1CCN(C(=O)CCc2ccccc2)CC1 the results were UCH37 inh inactive, NSD2 inh inactive, CASP6 VEID inh inactive, TDP2 inh inactive and LEDGF integ inh inactive.
Screening CC(C)(C)S(=O)(=O)N1C[C@H]2CC/C=C\C/C(c3ccccc3)=C\2[C@@H]1CCO returned UCH37 inh 25, CASP6 VEID inh inactive, TDP2 inh inactive and LEDGF integ inh inactive.
For O=C(CSc1ncc(-c2ccccc2)n1CC1CCCO1)N1CCCCC1 (configuration not stated) the results were UCH37 inh inactive, NSD2 inh inactive, TDP2 inh inactive and LEDGF integ inh inactive.
Screening O=[N+]([O-])c1cc(C=NNc2nc(N3CCCCC3)nc(N3CCCCC3)n2)ccc1O returned UCH37 inh inactive.
`CCCN(C(=O)c1ccc([N+](=O)[O-])c(C)c1)c1c(N)n(Cc2ccccc2)c(=O)[nH]c1=O` gave UCH37 inh inactive, NSD2 inh inactive, CASP6 VEID inh inactive, TDP2 inh inactive and LEDGF integ inh inactive.
For Nc1ccc(S(=O)(=O)c2cc(O)c3ccccc3c2O)cc1 the results were CASP6 VEID inh inactive, TDP2 inh 28 and LEDGF integ inh inactive.
O=C1C(Cc2ccccc2)SC(=NN=Cc2ccco2)N1c1ccccc1 (configuration not stated) was read as UCH37 inh inactive.
Screening Cc1nn(-c2ccccc2)c(C)c1-c1cc(C(=O)NN=Cc2ccc(O)cc2)[nH]n1 returned UCH37 inh inactive.
CCOC(=O)c1sc(N2C(=O)C(O)=C(C(=O)c3ccco3)C2c2ccco2)nc1C (configuration not stated) was read as UCH37 inh inactive, NSD2 inh inactive, CASP6 VEID inh 39.3, TDP2 inh inactive and LEDGF integ inh inactive.
COC(=O)C[C@H]1CC[C@H](NC(=O)Cc2ccccc2)[C@@H](CO)O1 was read as CASP6 VEID inh inactive, TDP2 inh inactive and LEDGF integ inh inactive.
For NC(=O)COc1cccc(C=NNC(=O)c2ccc(-n3cccc3)cc2)c1 the results were UCH37 inh inactive.
`CCN(CC)Cc1c(O)ccc2c1O/C(=C\C=C\c1ccccc1)C2=O` gave UCH37 inh inactive, CASP6 VEID inh inactive, TDP2 inh inactive and LEDGF integ inh inactive.
Screening O=C(NN=Cc1ccc(O)c([N+](=O)[O-])c1)c1ccncc1 returned UCH37 inh 20.
`O=C(C[n+]1ccccc1)NN=Cc1ccc(F)cc1` gave UCH37 inh inactive.
`C[n+]1c(-c2ccc(C=NNC(=O)c3ccc(C(=O)NN=Cc4ccc(-c5cn6ccccc6[n+]5C)cc4)cc3)cc2)cn2ccccc21` gave NSD2 inh inactive, CASP6 VEID inh inactive, TDP2 inh inactive and LEDGF integ inh 31.
Screening Cc1nc(N2C(=O)C(=O)/C(=C(/O)c3ccccc3)C2c2ccco2)sc1C (configuration not stated) returned UCH37 inh inactive, NSD2 inh inactive, TDP2 inh inactive and LEDGF integ inh inactive.
For CC(=NNC(=O)c1ccccc1O)C1C(=O)c2ccccc2C1=O the results were UCH37 inh 21.
CC(C)NC(=O)Nc1ccc2c(c1)C(=O)N([C@H](C)CO)C[C@H](C)[C@@H](CN(C)S(=O)(=O)c1ccccc1)OCCCC[C@H](C)O2 was read as CASP6 VEID inh 40.
For O=C(CCS(=O)(=O)c1ccc(Cl)cc1)NCCC1=CCCCC1 the results were UCH37 inh inactive, NSD2 inh inactive, CASP6 VEID inh inactive, TDP2 inh inactive and LEDGF integ inh inactive.
`O=c1[nH]c2cc3c(cc2cc1CN(Cc1nnnn1CC1CCCO1)C1CCCC1)OCO3` (configuration not stated) gave UCH37 inh inactive, TDP2 inh inactive and LEDGF integ inh inactive.
For CCOc1cc(/C=C2/C(=O)N(c3ccccc3)N=C2C)ccc1OC(=O)c1cccs1 the results were UCH37 inh inactive, NSD2 inh inactive and CASP6 VEID inh inactive.
For CC1=NN(c2cc(Cl)c(S(=O)(=O)O)cc2Cl)C(=O)C1 the results were UCH37 inh inactive, NSD2 inh inactive, CASP6 VEID inh inactive, TDP2 inh inactive and LEDGF integ inh inactive.
`COc1ccc(/C=C2\SC(=S)NC2=O)cc1OS(=O)(=O)c1ccc(NC(C)=O)cc1` gave UCH37 inh inactive, NSD2 inh inactive, CASP6 VEID inh 40, TDP2 inh inactive and LEDGF integ inh inactive.
`CCC(=O)NC(c1cccs1)c1cc([N+](=O)[O-])c2cccnc2c1O` (configuration not stated) gave UCH37 inh 20.4, NSD2 inh inactive, CASP6 VEID inh inactive, TDP2 inh inactive and LEDGF integ inh inactive.
For COc1ccc(C=NNC(=O)c2ccncc2)cc1CN1CCN(c2ccc(F)cc2)CC1 the results were UCH37 inh inactive.
For Nc1nc(SCC(=O)NC2CCCCC2)n[nH]1 the results were UCH37 inh inactive, NSD2 inh inactive, CASP6 VEID inh 95, TDP2 inh inactive and LEDGF integ inh inactive.
O=C(CCS(=O)(=O)c1ccc(Br)cc1)NC1CCCCCC1 was read as UCH37 inh inactive, NSD2 inh inactive, CASP6 VEID inh 61, TDP2 inh inactive and LEDGF integ inh inactive.
For O=C(NN=Cc1ccccc1[N+](=O)[O-])c1cccs1 the results were UCH37 inh inactive.
COc1ccc(N(/N=C2\Sc3ccccc3C2=O)C(C)=O)cc1 was read as NSD2 inh inactive, TDP2 inh inactive and LEDGF integ inh inactive.
For COC(=O)c1sc(N2C(=O)C(=O)/C(=C(/O)c3ccccc3)C2c2ccco2)nc1C (configuration not stated) the results were UCH37 inh inactive, NSD2 inh inactive, CASP6 VEID inh 36.6, TDP2 inh inactive and LEDGF integ inh inactive.
CCC1(CC)NC(=O)NC1=O was read as UCH37 inh 32, NSD2 inh inactive, TDP2 inh inactive and LEDGF integ inh inactive.
COC(=O)c1c(NC(=O)/C=C/C(=O)O)sc(C)c1-c1ccc(C(C)C)cc1 was read as UCH37 inh inactive, NSD2 inh inactive, CASP6 VEID inh 37, TDP2 inh inactive and LEDGF integ inh inactive.
For CC(=NNC(=O)c1nn(C)c(C)c1Br)c1ccc(NC(=O)c2ccccc2F)cc1 the results were UCH37 inh inactive.
For S=c1[nH]nc(COc2ccccc2)n1N=Cc1cccnc1 the results were UCH37 inh inactive.
